Results published in ChEMBL document CHEMBL1125291, “New 8-(trifluoromethyl)-substituted quinolones. The benefits of the 8-fluoro group with reduced phototoxic risk” (1992).
≈ marks a conversion by molar mass, not a printed value.

Tests used:
Escherichia coli [1] = experiment: In vivo efficacy in mouse protection test in Escherichia coli Vogel administered by subcutaneous injection.; type: functional; conditions: Escherichia coli, sc; read-out: PD50
How it was run: (§1)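 Acute lethal systemic infections in female Charles River CD-1 mice. A single dose was given at challenge, orally by gavage or by subcutaneous injection. PD50 (median protective dose, mg/kg) was determined.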

Klebsiella pneumoniae = experiment: Minimum inhibitory concentration (MIC) against gram negative bacteria Klebsiella pneumoniae MGH-2.; type: functional; conditions: Klebsiella pneumoniae; read-out: MIC
How it was run: (§2)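 MICs were determined by standard broth microtitration against 11 Gram-positive and Gram-negative organisms, in µg/mL. Values come from duplicate or triplicate experiments and are accurate to ±50%.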

Escherichia coli [2] = experiment: Minimum inhibitory concentration (MIC) against gram negative bacteria Escherichia coli Vogel.; type: functional; conditions: Escherichia coli; read-out: MIC; how it was run: as §2
Mus musculus [3] = species: Mus musculus; experiment: Number of mice which show positive phototoxic reaction in 5 mice; type: functional
Streptococcus pneumoniae [4] = experiment: Minimum inhibitory concentration (MIC) against gram positive bacteria Streptococcus pneumoniae SV-1.; type: functional; conditions: Streptococcus pneumoniae; read-out: MIC; how it was run: as §2
Streptococcus pyogenes [5] = experiment: Minimum inhibitory concentration (MIC) against gram positive bacteria Streptococcus pyogenes C-203.; type: functional; conditions: Streptococcus pyogenes; read-out: MIC; how it was run: as §2
Escherichia coli [6] = experiment: Minimum inhibitory concentration (MIC) against gram negative bacteria Escherichia coli H-560.; type: functional; conditions: Escherichia coli; read-out: MIC; how it was run: as §2
Escherichia coli [7] = experiment: In vivo efficacy in mouse protection test in Escherichia coli Vogel dose administered orally by gavage.; type: functional; conditions: Escherichia coli, po; read-out: PD50; how it was run: as §1
Mus musculus [8] = species: Mus musculus; experiment: Dose required to induce phototoxic reaction in 50% of mice by probit method at different dosage forms.; type: functional
Streptococcus pyogenes [9] = experiment: In vivo efficacy (orally) against Streptococcus pyogenes C-203 in mouse protection test; type: functional; conditions: Streptococcus pyogenes, po; read-out: PD50; how it was run: as §1
Streptococcus pyogenes [10] = experiment: In vivo efficacy (s.c.) against Streptococcus pyogenes C-203 in mouse protection test; type: functional; conditions: Streptococcus pyogenes, sc; read-out: PD50; how it was run: as §1
Enterobacter cloacae = experiment: Minimum inhibitory concentration (MIC) against gram negative bacteria Enterobacter cloacae MA-2646.; type: functional
Staphylococcus aureus [11] = experiment: Minimum inhibitory concentration (MIC) against gram positive bacteria Staphylococcus aureus UC-76.; type: functional; conditions: Staphylococcus aureus; read-out: MIC; how it was run: as §2
[12] = Minimum inhibitory concentration (MIC) against gram negative bacteria Prot. rettgeri M-1771.; type: functional, Providencia rettgeri; conditions: Providencia rettgeri; read-out: MIC; how it was run: as §2
Mus musculus [13] = species: Mus musculus; experiment: Dose which has no effect to induce phototoxic reaction in 50% of mice by probit method.; type: functional
Mus musculus [14] = species: Mus musculus; experiment: Days of the first positive reaction in […] mice.; type: functional
How it was run: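 Phototoxic skin reaction test in depilated female CD-1 mice. A single oral dose (gavage) or subcutaneous dose was given, followed 1 h later by 3 h of UVA exposure (320–400 nm). The regimen was repeated for up to 4 consecutive days, with initial doses of 30, 100 and 300 mg/kg. PTD50 was derived by the probit method. The first day of positive reaction and the no-effect dose were taken from the raw data.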

Enterococcus faecalis = experiment: Minimum inhibitory concentration (MIC) against gram positive bacteria Streptococcus faecalis MGH-2.; type: functional; conditions: Enterococcus faecalis; read-out: MIC; how it was run: as §2
Staphylococcus aureus [15] = experiment: Minimum inhibitory concentration (MIC) against gram positive bacteria Staphylococcus aureus H-228.; type: functional; conditions: Staphylococcus aureus; read-out: MIC; how it was run: as §2
Pseudomonas aeruginosa [16] = experiment: Minimum inhibitory concentration (MIC) against gram negative bacteria Pseudomonas aeruginosa UI-18.; type: functional; conditions: Pseudomonas aeruginosa; read-out: MIC; how it was run: as §2
Mus musculus [17] = experiment: Maximum tolerance dose was measured for phototoxic skin reaction by po administration; type: functional
Streptococcus pneumoniae [18] = experiment: In vivo efficacy (orally) against Streptococcus pneumoniae SV-1 in mouse protection test; type: functional; conditions: Streptococcus pneumoniae, po; read-out: PD50; how it was run: as §1
Streptococcus pneumoniae [19] = experiment: In vivo efficacy (s.c.) against Streptococcus pneumoniae SV-1 in mouse protection test; type: functional; conditions: Streptococcus pneumoniae, sc; read-out: PD50; how it was run: as §1
Pseudomonas aeruginosa [20] = experiment: In vivo efficacy (orally) against Pseudomonas aeruginosa in mouse protection test; type: functional; conditions: Pseudomonas aeruginosa, po; read-out: PD50; how it was run: as §1
Pseudomonas aeruginosa [21] = experiment: In vivo efficacy (s.c.) against Pseudomonas aeruginosa in mouse protection test; type: functional; conditions: Pseudomonas aeruginosa, sc; read-out: PD50; how it was run: as §1

Row | SMILES | ED50 (Escherichia coli [1]) [mg/kg] | MIC (Klebsiella pneumoniae) [µg/mL] | MIC (Escherichia coli [2]) [µg/mL] | No. of pos rxns (Mus musculus [3]) | MIC (Streptococcus pneumoniae [4]) [µg/mL] | MIC (Streptococcus pyogenes [5]) [µg/mL] | MIC (Escherichia coli [6]) [µg/mL] | ED50 (Escherichia coli [7]) [mg/kg] | PTD50 (Mus musculus [8]) [mg/kg] | ED50 (Streptococcus pyogenes [9]) [mg/kg] | ED50 (Streptococcus pyogenes [10]) [mg/kg] | MIC (Enterobacter cloacae) [µg/mL] | MIC (Staphylococcus aureus [11]) [µg/mL] | MIC [12] [µg/mL] | No effect dose (Mus musculus [13]) [mg/kg] | Day of first positve reaction (Mus musculus [14]) | MIC (Enterococcus faecalis) [µg/mL] | MIC (Staphylococcus aureus [15]) [µg/mL] | MIC (Pseudomonas aeruginosa [16]) [µg/mL] | MTD (Mus musculus [17]) [mg/kg] | other results
1 | C[C@@H]1CN(c2cc3c(cc2F)c(=O)c(C(=O)O)cn3C2CC2)CCN1 | 0.4 | 0.05 (≈ 0.145 µM) | 0.025 (≈ 0.0724 µM) | 1 | 0.2 (≈ 0.579 µM) | 0.2 (≈ 0.579 µM) | 0.025 (≈ 0.0724 µM) | 1.2 | >100 | 39 | 12 | 0.025 (≈ 0.0724 µM) | 0.1 (≈ 0.29 µM) | 0.1 (≈ 0.29 µM) | 100 | 0 | 0.4 (≈ 1.16 µM) | 0.4 (≈ 1.16 µM) | 0.4 (≈ 1.16 µM) | 100 | 
2 | CC1(CN)CCN(c2c(F)cc3c(=O)c(C(=O)O)cn(C4CC4)c3c2F)C1 (stereo unspecified) | 3 | 0.025 (≈ 0.0662 µM) | 0.013 (≈ 0.0344 µM) | 5 | 0.003 (≈ 0.00795 µM) | 0.003 (≈ 0.00795 µM) | 0.006 (≈ 0.0159 µM) | 1.8 | <30 |  |  | 0.013 (≈ 0.0344 µM) |  | 0.05 (≈ 0.132 µM) | <30 | 1 | 0.006 (≈ 0.0159 µM) | 0.013 (≈ 0.0344 µM) | 0.4 (≈ 1.06 µM) | 30 | ED50 (Streptococcus pneumoniae [18]): 1.2 mg/kg; ED50 (Streptococcus pneumoniae [19]): 0.3 mg/kg
3 | C[C@@H]1CN(c2c(F)cc3c(=O)c(C(=O)O)cn(C4CC4)c3c2C(F)(F)F)CCN1 | 1.4 | 0.4 (≈ 0.968 µM) | 0.1 (≈ 0.242 µM) | 0 | 0.8 (≈ 1.94 µM) | 0.8 (≈ 1.94 µM) | 0.05 (≈ 0.121 µM) | 1.6 | >100 | 23 | 21 | 0.2 (≈ 0.484 µM) | 0.2 (≈ 0.484 µM) | 0.8 (≈ 1.94 µM) | 100 | 0 | 0.8 (≈ 1.94 µM) | 0.4 (≈ 0.968 µM) | 3.1 (≈ 7.5 µM) | 100 | 
4 | CCNCC1CCN(c2c(F)cc3c(=O)c(C(=O)O)cn(C4CC4)c3c2C(F)(F)F)C1 (stereo unspecified) | 1.7 | 0.8 (≈ 1.81 µM) | 0.4 (≈ 0.906 µM) | 0 | 0.05 (≈ 0.113 µM) | 0.05 (≈ 0.113 µM) | 0.2 (≈ 0.453 µM) | 5.3 | >100 | 1.6 | 1.1 | 0.4 (≈ 0.906 µM) | 0.013 (≈ 0.0295 µM) | 1.6 (≈ 3.62 µM) | 100 | 0 | 0.1 (≈ 0.227 µM) | 0.05 (≈ 0.113 µM) | 6.3 (≈ 14.3 µM) | 100 | ED50 (Pseudomonas aeruginosa [20]): 93 mg/kg; ED50 (Streptococcus pneumoniae [18]): 1.4 mg/kg; ED50 (Pseudomonas aeruginosa [21]): 46 mg/kg; ED50 (Streptococcus pneumoniae [19]): 0.9 mg/kg
5 | NC1CCN(c2c(F)cc3c(=O)c(C(=O)O)cn(C4CC4)c3c2C(F)(F)F)CC1 | 4.5 | 0.4 (≈ 0.968 µM) | 0.2 (≈ 0.484 µM) | 0 | 0.2 (≈ 0.484 µM) | 0.1 (≈ 0.242 µM) | 0.2 (≈ 0.484 µM) | 12.5 | >100 |  |  | 0.2 (≈ 0.484 µM) | 0.05 (≈ 0.121 µM) | 0.8 (≈ 1.94 µM) | 100 | 0 | 0.2 (≈ 0.484 µM) | 0.1 (≈ 0.242 µM) | 3.1 (≈ 7.5 µM) | 100 | 
6 | NC1CCN(c2c(F)cc3c(=O)c(C(=O)O)cn(C4CC4)c3c2F)CC1 | 1.2 | 0.1 (≈ 0.275 µM) | 0.1 (≈ 0.275 µM) | 5 | 0.4 (≈ 1.1 µM) | 0.4 (≈ 1.1 µM) | 0.05 (≈ 0.138 µM) | 3.7 | 55 |  |  | 0.1 (≈ 0.275 µM) | 0.025 (≈ 0.0688 µM) | 0.2 (≈ 0.55 µM) | 30 | 2 | 0.2 (≈ 0.55 µM) | 0.1 (≈ 0.275 µM) | 0.8 (≈ 2.2 µM) | 100 | ED50 (Streptococcus pneumoniae [18]): 15 mg/kg; ED50 (Streptococcus pneumoniae [19]): 3.6 mg/kg
